Legend:
[1] = target: T1, Adenosine receptor A1 (Homo sapiens) (UniProt P30542); experiment: Potentiation of [3H]CCPA binding to human adenosine A1 receptor expressed in CHO cell membranes at 10 uM after 90 mins relative to [3H]CCPA-treated control
T1 sequence (whole entry): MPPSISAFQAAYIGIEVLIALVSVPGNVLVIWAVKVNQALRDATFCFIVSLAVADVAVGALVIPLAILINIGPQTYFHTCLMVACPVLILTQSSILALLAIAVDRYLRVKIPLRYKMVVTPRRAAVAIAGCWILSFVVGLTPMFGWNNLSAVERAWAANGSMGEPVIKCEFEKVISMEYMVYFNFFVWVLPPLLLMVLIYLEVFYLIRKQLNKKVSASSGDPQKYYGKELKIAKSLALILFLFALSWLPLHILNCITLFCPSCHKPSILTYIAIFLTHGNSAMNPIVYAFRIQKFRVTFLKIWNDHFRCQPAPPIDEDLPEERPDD

[2] = target: T1, Adenosine receptor A1 (Homo sapiens); experiment: (§1) Allosteric enhancement of human adenosine A1 receptor expressed in CHO cells assessed as inhibition of forskolin-stimulated cAMP production at 10 uM preincubated for 10 mins followed by forskolin challenge measured after 5 mins by scintillation counting analysis relative to control; assay type: functional, cell-based
How it was run: (§2)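 hA1-CHO cells (10⁶ cells/mL) in phosphate buffer with adenosine deaminase 1.0 IU/mL and Ro 20-1724 0.5 mM, preincubated 10 min at 37 °C. Compound added for 10 min, alone or at 100 nM with CCPA 1 pM. Forskolin 1 µM added for 5 min, stopped with cold 6% TCA. cAMP measured by [³H]-cAMP competition protein-binding assay; percent inhibition versus control; three experiments.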

[3] = target: T1, Adenosine receptor A1 (Homo sapiens); experiment: Displacement of [3H]-DPCPX from human adenosine A1 receptor expressed in CHO cell membranes at 10 uM by scintillation counting analysis relative to control
How it was run: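 hA1-CHO membranes, pretreated with adenosine deaminase, in 50 mM Tris-HCl pH 7.4 with 1 nM [³H]DPCPX. Incubated 120 min at 25 °C. Compound 10 µM added from 100-fold DMSO stock, 1% DMSO final. Bound ligand collected on glass-fibre filters and counted by scintillation; percent inhibition of specific binding.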

[4] = target: T2, Adenosine receptor A3 (Homo sapiens) (UniProt P0DMS8); experiment: Displacement of [3H]-MRE-3008-F20 from human adenosine A3 receptor expressed in CHO cell membranes at 10 uM by scintillation counting analysis relative to control
T2 sequence (whole entry): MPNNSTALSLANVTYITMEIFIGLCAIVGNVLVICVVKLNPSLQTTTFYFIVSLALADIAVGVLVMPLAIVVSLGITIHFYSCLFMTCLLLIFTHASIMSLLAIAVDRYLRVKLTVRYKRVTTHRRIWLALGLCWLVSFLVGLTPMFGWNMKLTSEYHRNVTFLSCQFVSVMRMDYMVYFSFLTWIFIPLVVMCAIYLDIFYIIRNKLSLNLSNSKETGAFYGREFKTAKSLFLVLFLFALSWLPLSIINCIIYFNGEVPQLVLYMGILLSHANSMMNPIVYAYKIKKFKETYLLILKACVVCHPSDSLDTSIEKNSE
How it was run: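 A3-expressing CHO membranes in 50 mM Tris-HCl, 10 mM MgCl₂, 1 mM EDTA pH 7.4 with 2 nM [³H]MRE-3008-F20. Incubated 120 min at 4 °C. Compound 10 µM in 1% DMSO final. Filtration and scintillation counting; percent inhibition of specific binding.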

[5] = target: T1, Adenosine receptor A1 (Homo sapiens); experiment: as §1, with “100 nM” for “10 uM”, “analysis in presence of CCPA” for “analysis”; assay type: functional, cell-based; how it was run: as §2
[6] = target: T1, Adenosine receptor A1 (Homo sapiens); experiment: Potentiation of CCPA-induced displacement of [3H]-DPCPX from human adenosine A1 receptor expressed in CHO cell membranes at 10 uM after 90 mins relative to CCPA-treated control
How it was run: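 CCPA (0.01 nM–1 µM) competition against [³H]DPCPX in hA1-CHO membranes, with or without compound at 10 µM. Nonspecific binding defined with 1 µM DPCPX. Ki calculated from IC50 by the Cheng-Prusoff equation; CCPA Ki shift given as fold change; three experiments.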

[7] = target: Adenosine receptor A2a (Homo sapiens) (UniProt P29274); experiment: Displacement of [3H]-ZM241385 from human adenosine A2A receptor expressed in CHO cell membranes at 10 uM by scintillation counting analysis relative to control
Chain of Adenosine receptor A2a (Homo sapiens) (P29274 whole entry): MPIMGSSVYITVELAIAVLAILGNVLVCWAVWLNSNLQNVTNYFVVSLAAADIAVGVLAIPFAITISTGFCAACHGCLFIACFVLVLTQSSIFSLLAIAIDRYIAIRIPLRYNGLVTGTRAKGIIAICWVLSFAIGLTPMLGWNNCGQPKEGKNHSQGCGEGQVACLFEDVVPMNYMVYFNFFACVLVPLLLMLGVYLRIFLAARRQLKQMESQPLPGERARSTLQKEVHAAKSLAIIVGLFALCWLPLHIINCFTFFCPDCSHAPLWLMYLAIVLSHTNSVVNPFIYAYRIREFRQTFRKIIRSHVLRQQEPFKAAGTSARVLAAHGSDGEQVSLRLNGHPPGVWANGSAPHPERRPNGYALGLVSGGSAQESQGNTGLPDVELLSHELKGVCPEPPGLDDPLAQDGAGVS
How it was run: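 A2A-expressing CHO membranes, pretreated with adenosine deaminase, in 50 mM Tris-HCl, 10 mM MgCl₂ pH 7.4 with 1 nM [³H]ZM 241385. Incubated 60 min at 4 °C. Compound 10 µM in 1% DMSO final. Filtration and scintillation counting; percent inhibition of specific binding.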

fold change (FC) [1]	inhibition [2] [%]	inhibition [3] [%]	inhibition [4] [%]	inhibition [5] [%]	fold change (FC) [6]	inhibition [7] [%]	Structure (SMILES)
6.6	61	1	1	59	5.2	1	CC(C)(C)Cc1c(-c2ccc3c(c2)OCO3)sc(N)c1C(=O)c1ccc(Cl)cc1
4.5	42	1	1	40	4	1	CC(C)(C)Cc1c(Br)sc(N)c1C(=O)c1ccc(Cl)c(Cl)c1

— ChEMBL document CHEMBL3098020, “Synthesis and biological evaluation of novel 2-amino-3-aroyl-4-neopentyl-5-substituted thiophene derivatives as allosteric enhancers of the A₁ adenosine receptor” (Bioorg Med Chem, 2014)
